The results in this text go back to ChEMBL document CHEMBL5335802, “Lead Optimization of the 5-Phenylpyrazolopyrimidinone NPD-2975 toward Compounds with Improved Antitrypanosomal Efficacy” (J Med Chem, 2024).

Data set [1] in a line: Toxicity in mouse infected with Trypanosoma brucei Squib 427 trypomastigotes assessed as animal death at 10 mg/kg,po bid administrated for 5 consecutive days measured after 60 days. Format: organism-based. The conditions noted are these: in vivo, 1440 h, time 60 day.
Data set [2] in a line: Metabolic stability in human liver microsomes assessed as parent compound remaining in phase-II metabolism measured after 1 hr. Format: ADME, Microsome. The note with it: read-out: Stability. (In general: Microsomes from liver hold many membrane-bound enzymes, among them those of drug oxidation.)
The nature of data set [3]: Metabolic stability in human liver microsomes assessed as drug metabolism in phase-I stage. The format is ADME, Microsome.
The nature of data set [4]: Metabolic stability in mouse liver microsomes assessed as parent compound remaining in phase-II metabolism measured after 1 hr. Format: ADME, Microsome. The conditions noted are these: read-out: Stability.
A short description of data set [5]: Cytotoxicity against human MRC5 cells incubated for 3 days by resazurin reagent fluorimetric analysis. Format: toxicity, cell-based. On the technique in general: Alamar Blue is a resazurin reagent that responds to reducing activity.
Data set [6] concerns Trypanosoma brucei. In words: Antitrypanosomal activity against Trypanosoma brucei assessed as inhibition of parasite growth incubated for 72 hrs by resazurin reagent fluorimetric analysis. The format is functional, organism-based.
Data set [7] is described as follows: Toxicity in mouse infected with Trypanosoma brucei Squib 427 trypomastigotes assessed as animal death at 50 mg/kg,po bid administrated for 5 consecutive days measured after 60 days. Format: organism-based. The note with it: in vivo, 1440 h, time 60 day. The method in brief: (§1)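 Female Swiss mice (15-20 g), groups of three, infected IP with 10⁴ T. brucei Squib 427 trypomastigotes. Compound given PO b.i.d. for 5 days in PEG400 (formulated at 12.5 and 6.25 mg/mL, up to 100 μL/25 g body weight). First dose 30 min before infection. PEG400 vehicle control group included. Animals observed for clinical or adverse effects and survival; tail-vein parasitemia checked microscopically until 63 dpi.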

Data set [8] concerns Trypanosoma brucei. The data set is described as follows: Antitrypanosomal activity against Trypanosoma brucei Squib 427 trypomastigotes infected in mouse model assessed as reduction in parasite growth in spleen at 25 mg/kg,po bid administrated for 5 consecutive days by SL-RNA qPCR assay. The format is functional, organism-based. The method in brief:
(§2)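 Surviving mice from the acute infection model (PO b.i.d., 5 days, PEG400) tested by SL-RNA qPCR. Peripheral blood erythrocyte-lysed before RNA extraction. Mice sedated with ketamine/xylazine and perfused; fat, brain and spleen pieces held in RNAlater overnight at 4 °C. Activation 10 min 45 °C, 10 min 95 °C; 40 cycles 95/50/60 °C, 15 s each; melting curve. Eef2 qPCR confirmed RNA extraction.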
In general terms: Real-time PCR tracks product formation cycle by cycle.

Data set [9] has as its system Trypanosoma brucei. In words: Antitrypanosomal activity against Trypanosoma brucei Squib 427 trypomastigotes infected in mouse model assessed as reduction in parasite growth in fat at 25 mg/kg,po bid administrated for 5 consecutive days by SL-RNA qPCR assay. The format is functional, organism-based. The method in brief: as §2
For data set [10], the system named is Trypanosoma brucei. The data set is described as follows: Antitrypanosomal activity against Trypanosoma brucei Squib 427 trypomastigotes infected in mouse model assessed as reduction in parasite growth in blood at 50 mg/kg,po bid administrated for 5 consecutive days by SL-RNA qPCR assay. Format: functional, organism-based. The method, boiled down: as §2
For data set [11], the system named is Trypanosoma brucei. In words: Antitrypanosomal activity against Trypanosoma brucei Squib 427 trypomastigotes infected in mouse model assessed as reduction in parasitemia at 25 mg/kg,po bid administrated for 5 consecutive days. Format: functional, organism-based. The method in brief: (§3)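 Female Swiss mice (15-20 g), three per group, infected IP with 10^4 T. brucei Squib 427 trypomastigotes. Dosing PO b.i.d. for 5 days in PEG400; first dose 30 min before infection. Vehicle and suramin (10 mg/kg IP s.i.d., 5 days) controls. Parasitemia counted microscopically in tail-vein blood drops at several time points up to 63 dpi. Clinical or adverse effects observed.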

Data set [12] can be described thus: Toxicity in mouse infected with Trypanosoma brucei Squib 427 trypomastigotes assessed as animal death at 25 mg/kg,po bid administrated for 5 consecutive days. Format: organism-based. The note with it: in vivo. The method in brief:
as §1

The test system of data set [13] is Trypanosoma brucei. In words: Antitrypanosomal activity against Trypanosoma brucei Squib 427 trypomastigotes infected in mouse model assessed as reduction in parasite growth in fat at 50 mg/kg,po bid administrated for 5 consecutive days by SL-RNA qPCR assay. Format: functional, organism-based. The method, boiled down: as §2
For data set [14], the system named is Trypanosoma brucei. In words: Antitrypanosomal activity against Trypanosoma brucei Squib 427 trypomastigotes infected in mouse model assessed as reduction in parasite growth in brain at 25 mg/kg,po bid administrated for 5 consecutive days by SL-RNA qPCR assay. The format is functional, organism-based. The method, boiled down: as §2
The subject of data set [15] is Trypanosoma brucei. The data set is described as follows: Antitrypanosomal activity against Trypanosoma brucei Squib 427 trypomastigotes infected in mouse model assessed as reduction in parasitemia at 50 mg/kg,po bid administrated for 5 consecutive days by microscopic analysis. Format: functional, organism-based. The method in brief:
as §3

In data set [16] the test system is Trypanosoma brucei. In words: Antitrypanosomal activity against Trypanosoma brucei Squib 427 trypomastigotes infected in mouse model assessed as reduction in parasite growth in spleen at 50 mg/kg,po bid administrated for 5 consecutive days by SL-RNA qPCR assay. Format: functional, organism-based. The method, boiled down: as §2
A short description of data set [17]: Cytotoxicity against mouse Peritoneal macrophage cell incubated for 3 days by resazurin reagent fluorimetric analysis. The note with it: peritoneal macrophages. Format: toxicity, cell-based.
The test system of data set [18] is Trypanosoma brucei. In words: Antitrypanosomal activity against Trypanosoma brucei Squib 427 trypomastigotes infected in mouse model assessed as reduction in parasite growth in brain at 50 mg/kg,po bid administrated for 5 consecutive days by SL-RNA qPCR assay. Format: functional, organism-based. The method in brief:
as §2

Data set [19] has as its system Trypanosoma brucei. The data set is described as follows: Antitrypanosomal activity against Trypanosoma brucei Squib 427 trypomastigotes infected in mouse model assessed as reduction in parasite growth in blood at 25 mg/kg,po bid administrated for 5 consecutive days by SL-RNA qPCR assay. Format: functional, organism-based. The method in brief:
as §2

The subject of the next data set is Plasmodium falciparum. The data set is described as follows: Antiplasmodial activity against Plasmodium falciparum assessed as inhibition of parasite growth incubated for 72 hrs by resazurin reagent fluorimetric analysis. Format: functional, organism-based.

SMILES strings stand for the structures. The source made the active and inactive calls. The rule behind the calls is not given here.

Regarding `Cc1ccc(C(=O)Nc2ccc(S(=O)(=O)O)c3cc(S(=O)(=O)O)cc(S(=O)(=O)O)c23)cc1NC(=O)c1cccc(NC(=O)Nc2cccc(C(=O)Nc3cc(C(=O)Nc4ccc(S(=O)(=O)O)c5cc(S(=O)(=O)O)cc(S(=O)(=O)O)c45)ccc3C)c2)c1` [SURAMIN], the Activity result in [1] is “Non-Toxic”.
In the case of `CC(C)c1n[nH]c2c(=O)[nH]c(-c3ccc(F)cc3)nc12`, the remaining at 1 h in data set [2] and in data set [4] was 69% in each case. In addition, in [3], the Stability entry is on record as “Stable”.
In data set [5], `O=c1[nH]c(-c2ccc(F)cc2)nc2c(C3CCCCC3)n[nH]c12` gave an IC50 at 3 days above 63.1 µM. In addition, the IC50 in the data set with Trypanosoma brucei [6] (read-out: pIC50 (converted)) was 0.0398 µM.
`CC(C)(C)c1n[nH]c2c(=O)[nH]c(-c3ccc(F)cc3)nc12`: the remaining at 1 h in [2] and in data set [4] was 69% throughout. In addition, the Activity entry in data set [7] and in [12] was “Non-Toxic” in each case. Besides, the outcome in the data set on Trypanosoma brucei [8], in the data set with Trypanosoma brucei [9], in the data set with Trypanosoma brucei [10], in the data set on Trypanosoma brucei [11], in the data set on Trypanosoma brucei [13] and with Trypanosoma brucei [14] was Active. Moreover, the outcome in the data set with Trypanosoma brucei [15], with Trypanosoma brucei [16], in the data set with Trypanosoma brucei [18] and in the data set on Trypanosoma brucei [19] was Active. For the same compound, the IC50 at 3 days in data set [5] and in [17] was above 63.1 µM throughout. Further, in [3], the Stability entry is “Stable”.
As for `CC(C)c1nn(CCC(N)=O)c2c(=O)[nH]c(-c3ccc(F)cc3)nc12`, the IC50 at 3 days in data set [5] is above 63.1 µM.
`O=c1[nH]c(-c2ccc(F)cc2)nc2c(-c3ccccc3)n[nH]c12`: the IC50 at 3 days in data set [5] was above 63.1 µM. Further, the IC50 in the data set with Trypanosoma brucei [6] (read-out: pIC50 (converted)) is 0.0501 µM.
For `CC(C)c1[nH]nc2c(=O)n(C)c(-c3ccc(F)cc3)nc12`, the IC50 at 3 days in data set [5] was above 63.1 µM.
The compound `CC(C)c1nn(C(C)C)c2c(=O)[nH]c(-c3ccc(F)cc3)nc12` had an IC50 at 3 days in data set [5] above 63.1 µM.
In [5], `CC(C)c1nn(CCO)c2c(=O)[nH]c(-c3ccc(F)cc3)nc12` showed an IC50 at 3 days above 63.1 µM.
Still for that read-out and setting: the result for `Cc1n[nH]c2c(=O)[nH]c(-c3ccc(F)cc3)nc12` reads above 63.1 µM; that for `CC(C)c1c2nc(-c3ccc(F)cc3)[nH]c(=O)c2nn1C`, above 63.1 µM.
Turning to `COCCn1nc(C(C)C)c2nc(-c3ccc(F)cc3)[nH]c(=O)c21`, in data set [5], the IC50 at 3 days is above 63.1 µM.
For the compound `O=c1[nH]c(-c2ccc(F)cc2)nc2c(C3CCCC3)n[nH]c12`, the remaining at 1 h in data set [2] and in [4] was 69% each time. For the same compound, the IC50 at 3 days in data set [5] and in [17] was above 63.1 µM each time. The Stability entry in data set [3] is listed as “Stable”.
Compound `CC(C)c1nn(C)c2c(=O)[nH]c(-c3ccc(F)cc3)nc12` had an IC50 at 3 days in data set [5] above 63.1 µM. In addition, in the data set with Trypanosoma brucei [6] (read-out: pIC50 (converted)), the IC50 is 0.0794 µM.
`CC(C)c1n[nH]c2c(=O)[nH]c(Cc3ccccc3)nc12`: in the data set with Plasmodium falciparum, the IC50 is 1.26 µM.
With `CCCn1nc(C(C)C)c2nc(-c3ccc(F)cc3)[nH]c(=O)c21`, the IC50 at 3 days in data set [5] is above 63.1 µM.
Same read-out and setting: the result for `CCn1nc(C(C)C)c2nc(-c3ccc(F)cc3)[nH]c(=O)c21` reads above 63.1 µM; that for `O=c1[nH]c(-c2ccc(F)cc2)nc2cn[nH]c12`, above 63.1 µM; that for `CCc1n[nH]c2c(=O)[nH]c(-c3ccc(F)cc3)nc12`, above 63.1 µM.
For the compound `COc1ccc(CCn2nc(C(C)C)c3nc(-c4ccc(F)cc4)[nH]c(=O)c32)cc1`, the IC50 at 3 days in data set [5] is above 63.1 µM. Also, the IC50 in the data set on Trypanosoma brucei [6] (read-out: IC50) is 3.2 µM; in the data set on Trypanosoma brucei [6] (read-out: pIC50 (converted)), 3.16 µM.
